Experimental data gathered from unrelated publications.
ADRB2: Beta-2 adrenergic receptor (ADRB2, Homo sapiens, UniProt P07550)
PCNA: Proliferating cell nuclear antigen (PCNA, Homo sapiens, UniProt P12004)
Ntsr1: Neurotensin receptor type 1 (Ntsr1, Rattus norvegicus, UniProt P20789)
F10 trypsin-like site: Coagulation factor X, trypsin-like site (F10, Homo sapiens, UniProt P00742)
MMP2: 72 kDa type IV collagenase (MMP2, Homo sapiens, UniProt P08253)

Compound	target	assay	conditions	endpoint	value
COc1cccc2c1C(=O)c1c(O)c3c(c(O)c1C2=O)C[C@@](O)(C(=O)CO)C[C@@H]3O[C@H]1C[C@H](N)[C@H](O)[C@H](C)O1	Ileal sodium/bile acid cotransporter (SLC10A2, Homo sapiens, UniProt Q12908)	transporter uptake, inhibitor	–	Ki	101 µM
COc1cc(N)c(Cl)cc1C(=O)NC1CN2CCC1CC2 (stereo not shown)	ADRB2	ligand displacement, radioligand	cell membranes	IC50	244 µM
CC[C@H](C)[C@H](NC(=O)[C@H](CCCCN)NC(=O)[C@H](CO)NC(=O)[C@H](CC(=O)O)NC(=O)[C@H](CCCCN)NC(=O)[C@H](CCCCN)NC(=O)CNC(=O)[C@H](Cc1c[nH]cn1)NC(=O)[C@@H](N)CCC(N)=O)C(=O)N[C@H](C(=O)N[C@@H](CC(=O)O)C(=O)N[C@@H](Cc1c[nH]cn1)C(=O)N[C@@H](C)C(=O)N[C@@H](CCSC)C(=O)N[C@@H](CCCNC(=N)N)C(=O)N[C@@H](CC(C)C)C(=O)N1CCC[C@H]1C(=O)N[C@@H](CCCCN)C(=O)N[C@@H](C)C(=O)O)[C@@H](C)O	PCNA	binding, ITC	pH 7.4	Kd	41.3 µM
NCC(O)c1ccc(O)c(O)c1F (stereo not shown)	Beta-2 adrenergic receptor (ADRB2, Homo sapiens, UniProt P07550, N293F)	ligand displacement, radioligand	cell membranes	Ki	216 µM
CCOC(=O)C(CC)(CCCSCCOCCOCCNc1ccc([N+](=O)[O-])c2nonc12)NC(=O)c1ccc(C2CC2)c(Cc2ccc(F)cc2)n1 (racemic)	Cannabinoid receptor 2 (CNR2, Homo sapiens, UniProt P34972)	cAMP, agonist	–	EC50	0.0047 µM
O=C(N[C@H](C(=O)O)C1CCCCC1)c1cc(-c2c(F)cccc2F)n(-c2ccnc3cc(Cl)ccc23)n1	Ntsr1	calcium signal, antagonist, fluorescence	–	Kb	> 10 µM
NCC(O)c1cc(O)c(O)cc1F (stereo not shown)	Beta-2 adrenergic receptor (ADRB2, Homo sapiens, UniProt P07550, N293A)	ligand displacement, radioligand	cell membranes	Ki	5450 µM
CC(C)(C)[C@H](NC(=O)[C@H](CCONC(=N)N)NC(=O)Cc1ccc(CNC(=N)N)cc1)C(=O)N[C@@H](CCCCN)C(=O)NCc1ccc(C(=N)N)cc1	F10 trypsin-like site	enzyme activity, inhibitor	pH 8	Ki	26 µM
CC(C)C[C@H](NC(=O)[C@H](Cc1ccccc1)NC(=O)c1cnccn1)B(O)O	Coagulation factor X (F10, Homo sapiens, UniProt P00742)	enzyme activity, inhibitor	–	IC50	> 33 µM
O=C(CCCCCCNC(=O)c1cnc(N(c2ccccc2)c2ccccc2)nc1)NO	Polyamine deacetylase HDAC10 (HDAC10, Homo sapiens, UniProt Q969S8)	enzyme activity, inhibitor, fluorescence	–	IC50	0.466 µM
CCc1c(C(=O)N[C@H](C(=O)O)C2CCCCC2)nn(-c2ccnc3cc(Cl)ccc23)c1-c1c(OC)cccc1OC	Ntsr1	calcium signal, antagonist, fluorescence	–	Kb	> 10 µM
CC(C)(C)[C@H](NC(=O)[C@H](CCCNC(=N)N)NC(=O)Cc1ccc(CNC(=N)N)cc1)C(=O)N[C@@H](CCCNC(=N)N)C(=O)NCc1ccc(C(=N)N)cc1	F10 trypsin-like site	enzyme activity, inhibitor	pH 8	Ki	7.1 µM
CC[C@H](C)[C@H](NC(=O)[C@H](CCCCN)NC(=O)[C@H](CO)NC(=O)[C@H](CC(=O)O)NC(=O)[C@H](CCCCN)NC(=O)[C@H](CCCCN)NC(=O)CNC(=O)[C@H](Cc1c[nH]cn1)NC(=O)[C@@H](N)CCC(N)=O)C(=O)N[C@H](C(=O)N[C@@H](C)C(=O)N[C@@H](Cc1c[nH]cn1)C(=O)N[C@@H](Cc1ccccc1)C(=O)N[C@@H](CCSC)C(=O)N[C@@H](CCCNC(=N)N)C(=O)N[C@@H](CC(C)C)C(=O)N1CCC[C@H]1C(=O)N[C@@H](CCCCN)C(=O)N[C@@H](C)C(=O)O)[C@@H](C)O	PCNA	binding, ITC	pH 7.4	Kd	8.67 µM
C[C@H](N)Cn1ncc2ccc3c(c21)CCCO3	ADRB2	cell-free assay, radioligand	–	Ki	0.48 µM
CCCCOc1ccc(C(=O)CCN2CCCCC2)cc1	Histamine H3 receptor (HRH3, Homo sapiens, UniProt Q9Y5N1)	ligand displacement, radioligand	–	IC50	3.89 µM
CC[C@H](C)[C@H](NC(=O)[C@H](C)NC(=O)[C@H](CO)NC(=O)[C@H](CC(=O)O)NC(=O)[C@H](CCCCN)NC(=O)[C@H](CCCCN)NC(=O)CNC(=O)[C@H](Cc1c[nH]cn1)NC(=O)[C@@H](N)CCC(N)=O)C(=O)N[C@H](C(=O)N[C@@H](CC(=O)O)C(=O)N[C@@H](Cc1c[nH]cn1)C(=O)N[C@@H](Cc1ccccc1)C(=O)N[C@@H](CCSC)C(=O)N[C@@H](CCCNC(=N)N)C(=O)N[C@@H](CC(C)C)C(=O)N1CCC[C@H]1C(=O)N[C@@H](CCCCN)C(=O)N[C@@H](C)C(=O)O)[C@@H](C)O	PCNA	binding, ITC	pH 7.4	Kd	24.9 µM
CC#CCOc1ccc(S(=O)(=O)CC2CS2)cc1 (racemic)	MMP2	enzyme activity, inhibitor, fluorescence	–	IC50	26 µM
c1ccc2c(c1)ccc1ccc3ccccc3c12	Cytochrome P450 1B1 (CYP1B1, Homo sapiens, UniProt Q16678)	binding, absorbance	pH 7.4	Kd	2.5 µM
CCCCNNC(=O)c1ccc(Br)cc1	Histone deacetylase 7 (HDAC7, Homo sapiens, UniProt Q8WUI4)	enzyme activity, inhibitor, fluorescence	–	IC50	> 100 µM
CC[C@H](C)[C@H](NC(=O)[C@H](CCCCN)NC(=O)[C@H](CO)NC(=O)[C@H](CC(=O)O)NC(=O)[C@H](CCCCN)NC(=O)[C@H](CCCCN)NC(=O)CNC(=O)[C@H](Cc1c[nH]cn1)NC(=O)[C@@H](N)CCC(N)=O)C(=O)N[C@@H](C)C(=O)N[C@@H](CC(=O)O)C(=O)N[C@@H](Cc1c[nH]cn1)C(=O)N[C@@H](Cc1ccccc1)C(=O)N[C@@H](CCSC)C(=O)N[C@@H](CCCNC(=N)N)C(=O)N[C@@H](CC(C)C)C(=O)N1CCC[C@H]1C(=O)N[C@@H](CCCCN)C(=O)N[C@@H](C)C(=O)O	PCNA	binding, ITC	pH 7.4	Kd	55.5 µM
O=C(N[C@H]1COC(=O)[C@@H](NC(=O)c2cccc(O)c2[O-])COC(=O)[C@@H](NC(=O)c2cccc(O)c2[O-])COC1=O)c1cccc(O)c1[O-].[Fe+3]	Neutrophil gelatinase-associated lipocalin (LCN2, Homo sapiens, UniProt P80188, C107S)	binding, fluorescence	pH 5.5	Kd	0.00015 µM
CC[C@H](C)[C@H](NC(=O)[C@H](CCCNC(=N)N)NC(=O)[C@H](CO)NC(=O)[C@H](CC(=O)O)NC(=O)[C@H](CCCCN)NC(=O)[C@H](CCCCN)NC(=O)CNC(=O)[C@H](Cc1c[nH]cn1)NC(=O)[C@@H](N)CCC(N)=O)C(=O)N[C@H](C(=O)N[C@@H](CC(=O)O)C(=O)N[C@@H](Cc1c[nH]cn1)C(=O)N[C@@H](Cc1ccccc1)C(=O)N[C@@H](CCSC)C(=O)N[C@@H](CCCNC(=N)N)C(=O)N[C@@H](CC(C)C)C(=O)N1CCC[C@H]1C(=O)N[C@@H](CCCCN)C(=O)N[C@@H](C)C(=O)O)[C@@H](C)O	PCNA	binding, ITC	pH 7.4	Kd	6.67 µM
C#CCOc1ccc(S(=O)(=O)CC2CS2)cc1 (racemic)	MMP2	enzyme activity, inhibitor, fluorescence	–	IC50	7 µM
CC[C@H](C)[C@H](NC(=O)[C@H](CC(C)C)NC(=O)[C@H](CO)NC(=O)[C@H](CC(=O)O)NC(=O)[C@H](CCCCN)NC(=O)[C@H](CCCCN)NC(=O)CNC(=O)[C@H](Cc1c[nH]cn1)NC(=O)[C@@H](N)CCC(N)=O)C(=O)N[C@H](C(=O)N[C@@H](CC(=O)O)C(=O)N[C@@H](Cc1c[nH]cn1)C(=O)N[C@@H](Cc1ccccc1)C(=O)N[C@@H](CCSC)C(=O)N[C@@H](CCCNC(=N)N)C(=O)N[C@@H](CC(C)C)C(=O)N1CCC[C@H]1C(=O)N[C@@H](CCCCN)C(=O)N[C@@H](C)C(=O)O)[C@@H](C)O	PCNA	binding, ITC	pH 7.4	Kd	4.55 µM
CC(C)(C)[C@H](NC(=O)[C@H](CCCNC(=N)N)NC(=O)Cc1ccc(CNC(=N)N)cc1)C(=O)N[C@@H](CCONC(=N)N)C(=O)NCc1ccc(C(=N)N)cc1	F10 trypsin-like site	enzyme activity, inhibitor	pH 8	Ki	15 µM
